Lmaj promast: Leishmania major promastigote growth inhibition, primary screen | Leishmania major promastigotes, resazurin fluorescence viability | inhibition, % at 10 µM | actives 9% (n = 200,000) | AID 1063, 2008; in the data active means inhibition above about 50%;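 further: promastigotes grown with compound for 44 hours at 28 °C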
Ba/F3 V617F tox: reduced viability of JAK2V617F-dependent Ba/F3 cells, primary screen, JAK2V617F inhibitor project, cell-based, Ba/F3 EpoR-JAK2V617F, luminescence. ATP luminescence. inhibition, % at 5.6 µM. actives 1.1% (n = 220,000). AID 1446, 2008;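 active means inhibition above the campaign mean plus 3 SD over all tested compounds, cut at about 24% in these data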;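 further: cytokine-independent growth of Ba/F3 cells driven by EpoR plus mutant JAK2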
APP transl inh: inhibitors of APP translation via 5'UTR reporter, primary screen, APP 5'UTR luciferase, SH-SY5Y cells. SH-SY5Y APP 5'UTR-luciferase reporter, luminescence. inhibition, % at 2 µM. actives 0.82% (n = 190,000). AID 1285, 2008;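 active means inhibition above a set limit, derived from the sample mean plus 3 SD, cut at about 45% in these data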
bCat nuc transl: modulators of beta-catenin nuclear translocation, primary screen, imaging, HeLa cells, immunofluorescence, high-content. nuclear translocation activity, % at 5 µM. AID 1665, 2009. actives 0.3% (n = 190,000);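 active means nuclear translocation activity above 50% at 5 µM, with a well cell count of 50 or more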;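 further: per-cell ratio of nuclear to cytoplasmic median beta-catenin stain intensity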
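Test system: human HeLa cell line; Doses: 5 µM primary, 0.02–20 µM confirmation; Incubation: 24 h compound exposure, 37°C; Detection: beta-catenin immunofluorescence imaging with DAPI; Read-out: beta-catenin nuclear/cytoplasmic ratio, % activation.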
BaF3 parental: parental Ba/F3 cell viability inhibition, counter-screen for JAK2V617F inhibitor project, murine pro-B, CellTiter-Glo luminescence | inhibition, % at 5.6 µM | actives 1.1% (n = 220,000) | AID 1486, 2009 | CellTiter-Glo ATP luminescence;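 active means inhibition above a per-campaign cutoff, the mean inhibition of all tested compounds plus 3 SD, cut at about 27% in these data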
MT stabilizer: microtubule stabilizers in HeLa cells, primary screen, imaging, high-content imaging. actives 0.83% (n = 200,000). AID 2205, 2009. % tubulin-high responders, % at 10 µM. HeLa tubulin immunostaining HCS, 24 h; share of cells brighter than vehicle mean+2SD;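 active means plate Z-score above 3 for both tubulin-high and condensed-nucleus cell shares, with cell loss under 80%, at 10 µM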;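 further: anti alpha tubulin signal scored within the nucleus-defined area of each cell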
A number is an active result; n = inactive; x = no result shown. In the library only some 9.6% were active in any assay of this set; here they are far more common.

SMILES	Lmaj promast	Ba/F3 V617F tox	APP transl inh	bCat nuc transl	BaF3 parental	MT stabilizer
CCOC(=O)c1cnc2nc[nH]n2c1=O	n	n	n	n	n	n
CCC(=O)NC(c1cccc([N+](=O)[O-])c1)c1c(OC(C)=O)ccc2ccccc12 (centres undefined)	80	n	n	n	n	n
O=C(c1cc(COc2ccc3ncccc3c2)on1)N1CCCC(O)C1 (centres undefined)	n	n	n	n	n	n
CCCCCOC(=O)NC1CCS(=O)(=O)C1 (centres undefined)	n	n	n	n	n	n
COc1cc(C(=O)NCC(c2cccnc2)N2CCN(c3ccc(F)cc3)CC2)cc(OC)c1OC (centres undefined)	78	n	n	n	n	n
Cc1ccc(S(=O)(=O)n2nc(-c3ccco3)nc2N)cc1	n	n	n	n	n	n
COC(=O)C1=C(C)N(c2ccc(C)c(C)c2)/C(=C/c2ccco2)C1=O	61	n	n	n	n	n
CCc1nc(C)cn1S(=O)(=O)c1cc(Br)c(C)cc1OC	99	n	n	n	n	n
COc1ccc(C(=O)Nc2ccc([N+](=O)[O-])cn2)c(OC)c1	n	n	n	n	n	n
O=C(N/N=C/c1ccc(F)cc1)c1ccccc1	n	n	n	n	n	n
COc1ccc(C2CC(=O)c3cnc(N4CCN(Cc5ccccc5)CC4)nc3C2)cc1 (centres undefined)	n	n	n	n	n	n
Cc1nn(C)c(C)c1CN(C)C(=O)c1nn2c(c1Br)NC(c1cccs1)CC2C(F)(F)F (centres undefined)	n	n	n	n	n	n
O=C(NCc1ccc2c(c1)OCO2)c1ccc(CS(=O)(=O)Cc2cccc(Cl)c2)o1	79.0	n	n	n	n	n
COc1cccc(C(=O)NCC(c2cccnc2)N2CCN(c3ccccc3OC)CC2)c1 (centres undefined)	88.3	n	n	x	n	n
CCN(CC)S(=O)(=O)c1cccc(C(=O)N/N=C/c2cc(OC)c(O)c(OC)c2)c1	n	n	n	n	n	n
O=C(N/N=C\c1ccc(F)cc1)c1csnn1	n	x	n	n	x	n
Cc1cc2nc(C3CCN(CC4COc5ccccc5O4)CC3)[nH]c2cc1C (centres undefined)	91	n	n	n	n	n
COc1ccc(Oc2cccc(Cl)c2CNC(=O)CCCC(=O)O)cc1	x	n	x	n	n	x
Cc1cccc(OCC(=O)NCC(=O)N/N=C/c2c(C)[nH]c3ccccc23)c1	x	n	x	n	n	x
C[n+]1c2n(c3ccccc31)N=C(c1ccc(-c3ccccc3)cc1)CS2	100	99	n	n	71	n
CCOC(=O)C1=C(CN2CCOCC2)NC(=O)NC1c1cccc([N+](=O)[O-])c1 (centres undefined)	n	n	n	n	n	n
CC(O)CNc1nc2ccccc2n1-c1ncnc2sc3c(c12)CCC3 (centres undefined)	74	n	n	n	n	n
COc1cccc(/C=N/Nc2ncnc(Cl)c2N)c1O	100	n	78	n	n	n
CCOc1ccccc1NC(=O)Nc1cnccn1	n	n	n	n	n	n
Cc1ccc(NCC(=O)c2ccccc2)cc1Cl	n	n	n	n	n	n
SMILES	Lmaj promast	Ba/F3 V617F tox	APP transl inh	bCat nuc transl	BaF3 parental	MT stabilizer
Cc1ccccc1Cn1c(CN2CCc3ccccc3C2)nc2c1c(=O)n(C)c(=O)n2C	81	n	n	n	n	n
CCC(CC)NC(=O)/C=C/c1ccccc1Cl	n	n	n	x	n	n
CC(C)c1ccc(-c2c(C#N)c(N)nc(SCC(=O)N3CCCCCC3)c2C#N)cc1	51	n	n	n	n	n
CCCC(C(=O)NC1CCCCC1)N(Cc1ccco1)C(=O)CNS(=O)(=O)c1ccccc1 (centres undefined)	63	n	n	n	n	n
Clc1ccc2c(N/N=C/c3cccc(Br)c3)ccnc2c1	100.4	n	n	x	n	n
COc1ccc(C2=Nn3c(nnc3-c3ccccc3)SC2)cc1OC	n	n	n	x	n	n
CC(=O)Nc1cccc(NC(=S)Nc2cccc(Cl)c2C)c1	n	n	n	n	90	n
Cc1cc(O)c(C(C)C)cc1NC(=O)c1ccccc1Cl	n	n	45	n	n	n
CCOc1ccc(CCNC(=O)COC(=O)c2ccco2)cc1OCC	55.9	n	n	n	n	n
C=CCn1c(C)cc(-c2csc(NCC)n2)c1C	n	n	n	n	n	n
Fc1ccc(C(c2nnnn2C2CCCC2)N2CCN(Cc3ccncc3)CC2)cc1 (centres undefined)	n	n	n	n	n	n
Cc1nn(-c2cc(N3CCCCC3)ccc2[N+](=O)[O-])c(=O)c2ccccc12	n	n	n	n	n	n
O=C(C1CCCC1)N1CCN=C1SCc1cccc([N+](=O)[O-])c1	n	n	n	n	n	n
COc1ccc(Nc2nc(N3CCCC3)nc(N3CCCC3)n2)c(OC)c1	n	n	n	n	n	n
CC1=C(CCN2CCN(C3CCCC3)C(CCO)C2)C(C)(C)CCC1 (centres undefined)	83	n	n	n	n	n
COc1cccc(C2=NNC(=NCc3ccccc3)SC2)c1	n	n	n	n	n	n
O=C(NCCOC12CC3CC(CC(C3)C1)C2)c1cccc(Br)c1	94	n	n	n	n	n
CCN(CC)CCNC(=O)c1ccc2c(=O)n(C3CCCC3)c(=S)[nH]c2c1	85	n	n	n	n	n
O=C(c1cc2n(n1)C(C(F)(F)F)CC(c1ccco1)N2)N1CCc2ccccc2C1 (centres undefined)	54	n	n	x	n	n
Cc1cccc(-c2cc3nc4c(c(N5CCOCC5)n3n2)CCCC4)c1	57	n	n	n	n	n
O=C(CNS(=O)(=O)c1ccc(Br)s1)N1CCC(N2CCCCC2)CC1	78.3	n	n	n	n	n
Cc1ccc(NC(=S)N(CCCN2CCOCC2)Cc2ccccn2)cc1	n	n	n	n	n	n
Cc1ccc(C(NC(=O)C2CCCCC2)c2c(O)ccc3ccccc23)cc1 (centres undefined)	97	n	n	n	n	n
COc1ccc(NC(=S)NCCCCCC(=O)C[N+](=O)[O-])cc1	n	n	n	n	n	n
C=CCc1c(C)[nH]c2c(OC)cccc2c1=S	76	n	n	n	n	n
Cc1cc(C)cc(N(CCC(=O)Nc2nnc(C)s2)S(=O)(=O)c2ccc(Cl)cc2)c1	93	n	n	n	n	n
O=C(COc1ccccc1[N+](=O)[O-])N/N=C/c1cccs1	n	n	n	n	n	n
Cc1ccc2[nH]c(=O)c(C(c3nnnn3Cc3ccccc3)N3CCc4ccccc43)cc2c1 (centres undefined)	74	n	n	x	n	n
CN(C)S(=O)(=O)c1cccc(NC(=O)CCNC(=O)c2ccccc2Cl)c1	n	n	n	n	n	n
CCCC(=O)NC(=S)Nc1cccc(-c2nc3ncccc3o2)c1	n	n	n	n	79	n

Screens deposited in PubChem by several laboratories.
